The source of these data is ChEMBL document CHEMBL1921744, “Lipophosphonoxins: new modular molecular structures with significant antibacterial properties” (J Med Chem, 2011).

Series [1] deals with Enterococcus faecium. Nature of the series: Antibacterial activity against vancomycin-resistant Enterococcus faecium SR7917. It is filed as functional.
The test system of series [2] is Enterococcus faecalis. Nature of the series: Antibacterial activity against vancomycin-resistant Enterococcus faecalis SR7914. Type of series: functional.
The subject of series [3] is Enterococcus faecalis. As to the kind of experiment: Antibacterial activity against Enterococcus faecalis ATCC 29212. Type of series: functional.
Series [4] has as its system Enterococcus faecalis. Nature of the series: Antibacterial activity against Enterococcus faecalis CCM 4224 after 24 to 48 hrs by microdilution method. Type of series: functional. A digest of the protocol:
(§1)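 Incubation 24/48 h at 37 °C. MIC read as the lowest concentration inhibiting growth. MBC determined by transferring 10 μL from wells onto blood agar, taken as the lowest concentration with no visible growth.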

The test system of the next series is Staphylococcus aureus. As to the kind of experiment: Antibacterial activity against Staphylococcus aureus CCM 4223 after 24 to 48 hrs by microdilution method. Type of series: functional. A digest of the protocol:
as §1
(Broth dilution looks for growth in wells or tubes with falling amounts of substance.)

Series [5] deals with Staphylococcus epidermidis. Nature of the series: Antibacterial activity against methicillin-resistant Staphylococcus epidermidis 8700/B after 24 to 48 hrs by microdilution method. It is filed as functional. Put shortly:
(§2)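 Broth microdilution MIC on clinical isolates from Teaching Hospital Olomouc, stored at −80 °C. Compounds were serially diluted in brain heart infusion broth over 200–1.56 μg/mL (sometimes extended to 0.78 μg/mL), with an inoculum of 10⁵⁻⁶ CFU/ml per well. Plates were incubated at 37 °C and read at 24/48 h. MIC was taken as the lowest concentration inhibiting growth.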

A short description of series [6]: Induction of apoptosis in human Erythroid progenitor cells assessed as caspase 3/7 activation after 4 hrs by Caspase-Glo 3/7 assay. A digest of the protocol:
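Cord-blood-derived human erythroid progenitor cells plated at 25000 cells/well and exposed to compound prediluted in medium. Caspase 3/7 activation read by Caspase-Glo 3/7 luminescence 4 h after addition, normalized to untreated control cells set as 100%.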

Another series has as its system Bacillus subtilis. Nature of the series: Antibacterial activity against Bacillus subtilis after 24 to 48 hrs by microdilution method. It is filed as functional. Put shortly:
as §1

Series [7] is described as follows: Cytotoxicity against human Erythroid progenitor cells assessed as maximum safe concentration after 48 hrs by CellTiter-blue assay. Type of series: cell-based. The following applies: read-out: Activity. Put shortly:
(§3)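 Normal human erythroid progenitor cells, expanded from umbilical cord blood, plated at 25000 cells/well immediately before compound addition (added as a 5× predilution in culture medium). Viability by CellTiter-Blue fluorescence 48 h after addition, normalized to untreated cells set as 100%.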

Series [8] in a line: Cytotoxicity against human Erythroid progenitor cells assessed as cell viability after 48 hrs by CellTiter-blue assay. It is filed as cell-based. A digest of the protocol:
as §3
On the technique in general: Alamar Blue is a resazurin reagent that responds to reducing activity.

The test system of the next series is Escherichia coli. Nature of the series: Antibacterial activity against Escherichia coli after 24 to 48 hrs by microdilution method. It is filed as functional. Put shortly: as §1
The subject of a further series is Streptococcus agalactiae. As to the kind of experiment: Antibacterial activity against Streptococcus agalactiae after 24 to 48 hrs by microdilution method. Type of series: functional. Put shortly:
as §1

In another series the test system is Pseudomonas aeruginosa. As to the kind of experiment: Antibacterial activity against Pseudomonas aeruginosa after 24 to 48 hrs by microdilution method. Type of series: functional. Put shortly: as §1
For series [9], the system named is Enterococcus faecium. As to the kind of experiment: Antibacterial activity against vancomycin-resistant Enterococcus faecium VanA419/ana after 24 to 48 hrs by microdilution method. Type of series: functional. A digest of the protocol: as §2

The term MIC denotes the lowest concentration found to suppress growth. Read a low MIC as a more susceptible organism. The term IC50 denotes the concentration needed to halve the response being measured.

Values after ≈ are worked out from the molar mass of the structure shown. Active and inactive are the calls of the source. No cut-off for these calls is given here.

As for `CN[C@H](CC(C)C)C(=O)N[C@H]1C(=O)N[C@@H](CC(N)=O)C(=O)N[C@H]2C(=O)N[C@H]3C(=O)N[C@H](C(=O)N[C@H](C(=O)O)c4cc(O)cc(O)c4-c4cc3ccc4O)[C@H](O)c3ccc(c(Cl)c3)Oc3cc2cc(c3O[C@@H]2O[C@H](CO)[C@@H](O)[C@H](O)[C@H]2O[C@H]2C[C@](C)(N)[C@H](O)[C@H](C)O2)Oc2ccc(cc2Cl)[C@H]1O` [VANCOMYCIN], the MIC in the series on Enterococcus faecium [1] is more than 64 µg/mL; against Enterococcus faecalis [2] it was more than 64 µg/mL; with Enterococcus faecalis [3] it was 1 µg/mL (≈ 0.69 µM).

For `CCCCCCCCCCCCCCCCOCCCOP(=O)(CCN1C[C@@H](O)[C@H](O)C1)OC[C@H]1O[C@@H](n2ccc(N)nc2=O)[C@H](O)[C@@H]1O` (stereo not given in full), the minimum inhibitory concentration (MIC) with Enterococcus faecalis [4] is 6.25 µg/mL (≈ 8.69 µM); in the series on Staphylococcus aureus, 25 µg/mL (≈ 34.8 µM); in [5] it was 6.25 µg/mL (≈ 8.69 µM); with Bacillus subtilis, 3.13 µg/mL (≈ 4.35 µM); in the series with Escherichia coli it was more than 200 µg/mL; with Streptococcus agalactiae it was 3.13 µg/mL (≈ 4.35 µM). The MIC against Pseudomonas aeruginosa is more than 200 µg/mL; against Enterococcus faecium [9] it was 6.25 µg/mL (≈ 8.69 µM). Moreover, in series [6], the Activity result is given as “Non-toxic”. Also, the MNTC at 48 h in series [7] was 31.2 µg/mL. Moreover, the IC50 in series [8] stood at 67 µg/mL (≈ 93.2 µM).

With `CCOP(=O)(CCN1C[C@@H](O)[C@H](O)C1)OC[C@H]1O[C@@H](n2ccc(=O)[nH]c2=O)[C@H](O)[C@@H]1O` (stereo not given in full), the Activity result in series [6] is listed as “Non-toxic”. Besides, the minimum inhibitory concentration (MIC) against Escherichia coli and with Pseudomonas aeruginosa was more than 200 µg/mL each time.

`CCCCCCCCCCCCCCCCOP(=O)(CCN1C[C@@H](O)[C@H](O)C1)OC[C@H]1O[C@@H](n2ccc(=O)[nH]c2=O)[C@H](O)[C@@H]1O` (stereo in doubt; 12i-P1) [listing 1 of 2 here]: the Activity result in series [6] is “Toxic”.

As to `CCCCCCCCCCCCCCCCOP(=O)(CCN1C[C@H](O)C[C@H]1CO)OC[C@H]1O[C@@H](n2ccc(=O)[nH]c2=O)[C@H](O)[C@@H]1O` (stereo not given in full), the MIC in the series with Enterococcus faecalis [4] was 6.25 µg/mL (≈ 9.25 µM); in the series on Staphylococcus aureus, 100 µg/mL (≈ 148 µM); in [5] it was 6.25 µg/mL (≈ 9.25 µM); against Bacillus subtilis, 3.13 µg/mL (≈ 4.63 µM); against Escherichia coli it was more than 200 µg/mL; against Streptococcus agalactiae it was 3.13 µg/mL (≈ 4.63 µM). Besides, the MIC with Pseudomonas aeruginosa was more than 200 µg/mL; against Enterococcus faecium [9], 6.25 µg/mL (≈ 9.25 µM). The Activity entry in series [6] was “Non-toxic”. Also, the MNTC at 48 h in series [7] is 62.5 µg/mL. Also, the half-inhibitory concentration (IC50) in [8] worked out at 116 µg/mL (≈ 172 µM).

Consider `CCCCCCCCCCCCCCCCOP(=O)(CCN1C[C@@H](O)[C@H](O)C1)OC[C@H]1O[C@@H](n2ccc(=O)[nH]c2=O)[C@H](O)[C@@H]1O` (single isomer, unassigned; diastereomer 2), for which the outcome in the series with Enterococcus faecalis [4], in the series with Staphylococcus aureus, in the series on Bacillus subtilis and in the series on Streptococcus agalactiae was Active.

With `O=C(N[C@H](CO)[C@H](O)c1ccc([N+](=O)[O-])cc1)C(Cl)Cl` [CHLORAMPHENICOL], it took 2 µg/mL (≈ 6.19 µM) to inhibit growth with Streptococcus agalactiae (MIC).

Consider `CN(C)[C@@H]1C(O)=C(C(N)=O)C(=O)[C@@]2(O)C(O)=C3C(=O)c4c(O)cccc4[C@@](C)(O)[C@H]3C[C@@H]12` [TETRACYCLINE], for which the values for the minimum inhibitory concentration (MIC) in the series on Bacillus subtilis and in the series with Streptococcus agalactiae were 2 µg/mL (≈ 4.5 µM) and 1 µg/mL (≈ 2.25 µM), respectively.

For the compound `CCCCCCCCCCCCCCCCOP(=O)(CCN1C[C@@H](O)[C@H](O)C1)OC[C@H]1O[C@@H](n2ccc(=O)[nH]c2=O)[C@H](O)[C@@H]1O` (stereo in doubt; 12i-P1) [listing 2 of 2 here], the outcome in the series with Enterococcus faecalis [4], in the series with Staphylococcus aureus, in the series on Bacillus subtilis and with Streptococcus agalactiae was Active.

For `CC(C)(C)C(=O)SCCOP(=O)(CCN1C[C@@H](O)[C@H](O)C1)OC[C@H]1O[C@@H](n2ccc(=O)[nH]c2=O)[C@H](O)[C@@H]1O` (stereo not given in full), in [6], the Activity result is reported as “Non-toxic”. Also, in series [7], the MNTC at 48 h is more than 1000 µg/mL. For the same compound, the half-inhibitory concentration (IC50) in series [8] was more than 1000 µg/mL. For the same compound, the minimal inhibitory concentration (MIC) against Escherichia coli and in the series with Pseudomonas aeruginosa was more than 200 µg/mL throughout.
